The values that follow come from ChEMBL document CHEMBL4513216, “Probing the Open Global Health Chemical Diversity Library for Multistage-Active Starting Points for Next-Generation Antimalarials” (ACS Infect Dis, 2020).

This data set can be described thus: Toxicity liver stage against HepG2, at 10uM. It counts as cell-based. Also on record: test concentration 10 uM, cell line HepG2-A16-CD81EGFP. The following applies: human, HepG2-A16-CD81EGFP cells; read-out: INHIBITION
In outline:
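Uninfected HepG2-A16-CD81EGFP cells, 3 × 10^3 per well, 1536-well, plated on prespotted compound at 10 μM final, parasite-free screening media added to match infected plates; puromycin 10 μM positive, DMSO 0.5% negative; run in parallel with 48 h PbLuc assay at 37 °C, 5% CO2; viability by CellTiter-Glo luminescence, normalized to controls.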
Take `Oc1ccc(N2CCN(Cc3cc4c(cc3Br)OCCO4)CC2)cc1`: the cytotoxicity at 10 µM came to 6.87%.
For `CC[C@H]1CN(S(=O)(=O)c2ccc(OC)cc2)CC[C@H]1CC(=O)O` the value was 7.28%; for `COc1ccc(OC)c(Sc2ncccc2C(=O)NCC2CC2)c1`, 20.7%; for `CC(C)(Oc1ccc(C(N)=O)cc1)C(=O)N(CCC#N)C1CC1`, 1.58%.
Then `COCCc1noc(C2CCN(S(=O)(=O)c3cccs3)CC2)n1`, with 7.51%; and `Cn1cnnc1S(=O)(=O)C1CCN(C(=O)c2ccsc2)CC1`, with 6.81%; and `CCCN1CCC2(C1)c1ccccc1S(=O)(=O)N2Cc1ccc(F)cc1` (stereo unspecified), with 18.3%.
For `O=C(O)c1cc(-c2ccn(CC3CC3)n2)n2ccccc12` the value was 13.2%; for `Cc1cc(C(=O)N2CC[C@@H]3CO[C@@H](CN4CCCC4)[C@@H]3C2)no1`, 7.61%.
With `CC(C)NC(=O)C1Cc2nc(-c3ccsc3)sc2N1CC1CC1` (stereo unspecified), the cytotoxicity at 10 µM came to 6.61%.
Then `O=C(c1ccc[nH]1)N1CCN(Cc2ccncc2)c2ncccc2C1`, with 10.1%; and `O=C(c1cnccn1)N1CCC2(CCN(Cc3ccsc3)C2)CC1`, with -3.33%.
Take `CN1CCN(C(=O)[C@@H]2C[C@@H]3CCN(c4cccc(F)c4)C[C@H]3O2)CC1`: the cytotoxicity at 10 µM is -6.22%.
For `O=C(c1ccncc1)N1CCN2C[C@H](Oc3cncnc3)C[C@H]2C1` the value was 8.7%; for `CN(Cc1ccco1)C[C@H]1OC[C@@H]2CCN(Cc3nccs3)C[C@@H]21`, -5.9%.
For `Cc1oncc1C(=O)N1CCC2(CC1)CC(c1ccccc1)C(=O)N2C` (stereo unspecified) the value was -14.5%; for `Nc1nnnn1NCc1cccc2ccccc12`, 10.4%.
In the case of `CC1(c2nccs2)CCN(C(=O)CCN2CCOCC2)CC1`, the cytotoxicity at 10 µM was 2.97%.
As to `COCC(=O)N1CCCC(C)(c2nncn2C)C1` (stereo unspecified), the cytotoxicity at 10 µM worked out at 4.08%.
Then `CNC(=O)CCc1cc(C)nc(C2CCN(CC(=O)N(C)C)CC2)c1`, with 2.9%; and `Nc1nc2nc(C3CCN(C(=O)c4cscn4)C3)ccc2s1` (stereo unspecified), with -5.72%.
Then `CNc1cc(CNC(=O)c2ccccc2OC)nc(-c2ccncc2)n1`, with -13.7%.
Then `CC1CCCCN1c1nc2c(c(=O)[nH]1)CCN(Cc1ccccc1O)C2` (stereo unspecified), with -1.97%.
As to `CNc1cncc(C2CCCN2C(=O)Cn2c(=O)oc3ccccc32)n1` (stereo unspecified), the cytotoxicity at 10 µM was -6.14%.
In the case of `CC(C)NC(=O)CN(C)C(=O)c1c(Br)c2ccccc2n1C`, the cytotoxicity at 10 µM was determined as 4.61%.
Regarding `CCN(CC(=O)NC(C)(C)C)Cc1cccc2c1OCCO2`, the cytotoxicity at 10 µM was -18.7%.
Then `CN(C)CC1CCCCN1C(=O)c1ccc(N2CCOCC2)cc1` (stereo unspecified), with -0.0679%; and `CCC(C)CS(=O)(=O)NCCc1csc(N2CCCC2)n1` (stereo unspecified), with 1.28%; and `CCOc1ccc(Cl)c(C(=O)N2CCCC(N3CCCC3)C2)n1` (stereo unspecified), with 8.29%.
For `CN(C)c1ccc(C(=O)N2CCCC2c2cnn(C)c2)nn1` (stereo unspecified) the value was -10.3%; for `CC(C)c1nc(S(=O)(=O)N(C)c2cc(F)ccc2F)c[nH]1`, 13.9%; for `Cc1noc(C)c1CCCNC(=O)Nc1ccc2c(c1)COC2`, 3.27%.
With `CCCc1nnc(N2CCC(N3CCCCCC3)CC2)o1`, the cytotoxicity at 10 µM was -15.3%.
Then `COc1cc(N2CCN(Cc3ccsc3)C(CCO)C2)nc(N)n1` (stereo unspecified), with 2.45%.
With `Cc1ccc(-c2ncc(C(=O)N3CCN4CCCCC4C3)c(O)n2)cc1` (stereo unspecified), the cytotoxicity at 10 µM was -7.82%.
Regarding `COCCn1cnnc1CN(C)c1nc(N)nc2c1CCCC2`, the cytotoxicity at 10 µM was -6.98%.
On to `CCN(CC)CCN(C)c1nc(-c2ccc(Cl)cc2)nc2c1CNC2`, for which the cytotoxicity at 10 µM was 1.78%.
Then `CCCc1cc(C(=O)NC2CCCCNC2=O)[nH]n1` (stereo unspecified), with 0.828%; and `N#Cc1ccccc1C(=O)NCCC1CN(Cc2ccco2)CCO1` (stereo unspecified), with -7.25%.
Then `CCOc1ccnc(NCCc2nc(C)cc(=O)[nH]2)n1`, with -6.73%; and `Cc1cnc(NCC(C)(C)N2CCCCC2)nc1`, with -2.69%; and `N#Cc1cc2c(nc1O)CCCCC2`, with -6.88%.
Then `Cc1ncccc1O[C@H]1CCN(C(=O)c2cccs2)CC[C@@H]1O`, with 0.719%.
For `COCCN1CCC(NCc2ccc(Cl)cc2)C1` (stereo unspecified), the cytotoxicity at 10 µM is -5.56%.
For `CCS(=O)(=O)NCCCNCc1c(C)nn(C)c1N(C)C` the value was -9.66%; for `CCc1n[nH]c(C2CN(C(=O)c3ccnc(C)n3)CCO2)n1` (stereo unspecified), -7.06%; for `Cc1nn(C)c(N(C)C)c1CNC(C)COc1ccccc1F` (stereo unspecified), -14.1%.
Then `Cc1nn(C)c(C)c1C1CCCN1Cc1nc(N)c2ccccc2n1` (stereo unspecified), with -16%.
Take `CC(C)(C)C(=O)NCCC(=O)NCCc1ccn(-c2ccccc2)n1`: the cytotoxicity at 10 µM is -8.89%.
Then `CCc1nc(C2CCCN(C(=O)c3ccc(Cl)cc3)C2)no1` (stereo unspecified), with 5.71%.
Then `CCc1nc(CNCC2CCCN2c2cccnn2)no1` (stereo unspecified), with -12.6%.
For `O=C(COc1cccnc1)N1CCCC(n2cccn2)C1` (stereo unspecified) the value was -1.92%.
For the molecule `Cc1nc(C)n(C2CCCN(C(=O)c3nc(C)n4ccccc34)C2)n1` (stereo unspecified), the cytotoxicity at 10 µM was -10.9%.
Then `CC(C)c1nc(CN2CCC(CO)CC2)cs1`, with -20.1%; and `O=C(Nc1cc(F)ccc1OCC1CCCO1)c1ccoc1` (stereo unspecified), with 4.43%; and `COCCn1cc(C(=O)N2CCCC(n3cncn3)C2)ccc1=O` (stereo unspecified), with -2.38%.
As to `Cc1cc(CN(C)C(=O)NCC2CCS(=O)(=O)C2)no1` (stereo unspecified), the cytotoxicity at 10 µM is -0.874%.
For `O=C(NCCc1ccsc1)Nc1cccnc1N1CCCC1` the value was -6.78%; for `CN1CCC/C1=N\S(=O)(=O)c1ccc(NC(=O)c2cccs2)cc1`, -3.34%.
For `CC(C)NC(=O)[C@H]1C[C@@H]2[C@@H](C1)OCCN2Cc1ccccn1` the value was 6.62%.
For `O=C(c1ccnnc1)N1CCN(Cc2ccncc2)c2ncccc2C1` the value was -0.201%; for `Cc1ccnc(OC[C@@]23CCO[C@@H]2CCN(c2ncccn2)C3)n1`, 4.86%; for `N#Cc1cccc(CN2CC[C@@H]3CO[C@@H](CN4CCCC4)[C@@H]3C2)c1`, -0.159%.
As to `Cc1noc(C)c1CN1CCN(CCN(C)C)c2ncccc2C1`, the cytotoxicity at 10 µM was determined as 7.83%.
Then `O=C1CCC2(CCCN(CCc3ccccc3)C2)N1Cc1cccnc1` (stereo unspecified), with 4.05%.
Turning to `O=C([C@H]1C[C@@H]2CCN(c3cccc(F)c3)C[C@H]2O1)N1CCCCO1`, the cytotoxicity at 10 µM worked out at 1.67%.
Then `O=C(c1ccco1)N1C[C@@H]2OCCN(CCN3CCCC3)[C@@H]2C1`, with 1.54%.
Then `COCCN1CCCC12CCN(c1ncccn1)CC2`, with 11.4%; and `CC(C)n1nc(Cn2cccc2)c2c1CN(C1CCOCC1)C2`, with 7.55%.
As to `CN(C)[C@@H]1CCN(C(=O)NC2CCCC2)[C@H]1Cc1ccncc1`, the cytotoxicity at 10 µM stood at 5.83%.
For `Cc1cccc(-n2cc3nc(N4CCC(C)CC4)[nH]cc-3c2=O)c1` the value was 0.738%.
